# Assay outcomes (PubChem)
# MIN6 prolif: MIN6 beta-cell proliferation induction; MIN6 cells proliferation, ATPlite luminescence, 48 h; cells starved in 0.2% serum; 100% = growth in 10% serum; proliferation, % at 10 µM; 330,000 tested, 0.29% active;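 active means compounds whose signal lies at least 3.5 SD above the mean of all wells on their plate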;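 further: 0% = DMSO-treated cells in low-serum medium and 100% = 10% serum control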
# iPSC survival up: increases survival of single human iPS cells; 360,000 tested, 0.044% active; hiPSC single-cell survival, ATPlite luminescence; 100% = ROCK inhibitor wells, 0% = DMSO; survival enhancement, % at 20 µM; in the data active means survival enhancement above about 18%;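 further: cells exposed to compounds for 16 hours before the ATP read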
# Granule exo inh: blocks lytic granule exocytosis. TALL-104 LAMP-1 surface exposure, flow cytometry; cells stimulated with thapsigargin and PMA. inhibition, % at 10 µM. 360,000 tested, 0.66% active. AID 651702;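 active means inhibition above about 55%, limit read from the data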
# Apaf-1 inh: human Apaf-1 inhibition; 330,000 tested, 0.71% active; AID 489030; reconstituted apoptosome caspase-3 activity, DEVD-Rh110 fluorescence; inhibition, % at 20 µM; O14727; active means inhibition of at least 40% at 20 µM;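 further: plate controls were DMSO wells for no effect and DEVD-CHO caspase inhibitor wells for full effect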
# Target sequence (O14727 whole entry, looked up): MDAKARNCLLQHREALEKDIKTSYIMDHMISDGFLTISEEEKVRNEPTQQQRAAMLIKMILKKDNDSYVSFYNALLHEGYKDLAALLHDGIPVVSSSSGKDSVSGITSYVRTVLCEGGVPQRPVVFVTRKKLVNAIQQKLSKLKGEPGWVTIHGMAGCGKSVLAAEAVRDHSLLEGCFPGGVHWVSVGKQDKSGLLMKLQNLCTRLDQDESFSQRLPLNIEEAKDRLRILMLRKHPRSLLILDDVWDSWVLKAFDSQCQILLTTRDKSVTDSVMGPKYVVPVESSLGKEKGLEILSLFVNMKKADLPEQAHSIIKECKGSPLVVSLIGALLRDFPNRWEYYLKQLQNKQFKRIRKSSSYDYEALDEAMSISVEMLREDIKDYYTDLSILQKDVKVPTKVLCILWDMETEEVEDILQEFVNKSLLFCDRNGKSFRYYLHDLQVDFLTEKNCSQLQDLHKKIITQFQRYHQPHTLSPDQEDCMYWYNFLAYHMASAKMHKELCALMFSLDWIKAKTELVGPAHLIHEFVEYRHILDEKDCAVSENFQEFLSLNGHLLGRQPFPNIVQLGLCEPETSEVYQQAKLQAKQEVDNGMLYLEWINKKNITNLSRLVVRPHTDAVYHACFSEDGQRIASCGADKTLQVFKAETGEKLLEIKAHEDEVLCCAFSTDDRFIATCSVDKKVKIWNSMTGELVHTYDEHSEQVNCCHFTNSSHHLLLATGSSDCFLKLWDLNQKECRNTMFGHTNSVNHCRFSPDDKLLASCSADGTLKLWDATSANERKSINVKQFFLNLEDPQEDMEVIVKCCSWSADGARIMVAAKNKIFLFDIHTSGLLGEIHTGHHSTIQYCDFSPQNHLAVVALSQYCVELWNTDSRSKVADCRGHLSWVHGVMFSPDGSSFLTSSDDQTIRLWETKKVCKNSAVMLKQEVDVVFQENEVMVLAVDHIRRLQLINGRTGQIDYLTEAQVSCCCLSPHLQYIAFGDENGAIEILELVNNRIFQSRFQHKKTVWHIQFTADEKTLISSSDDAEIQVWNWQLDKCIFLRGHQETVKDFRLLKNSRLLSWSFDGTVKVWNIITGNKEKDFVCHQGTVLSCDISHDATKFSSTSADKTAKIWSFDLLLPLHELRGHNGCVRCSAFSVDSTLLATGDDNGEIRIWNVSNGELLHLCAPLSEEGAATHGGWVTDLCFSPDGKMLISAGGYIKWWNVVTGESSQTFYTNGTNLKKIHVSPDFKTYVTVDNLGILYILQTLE
#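 Material: biochemical Apaf-1 apoptosome reconstitution. Medium: Hepes buffer, pH 7.5. Also added: cytochrome c activation, bis-DEVD rhodamine 110 substrate. Timing: 30 min compound preincubation, 50 min activation, room temperature. Measured by: rhodamine 110 fluorescence at Ex 480/Em 540 nm.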
# MPTP inh: permeability transition pore inhibition. isolated mouse mitochondria, Ca2+ swelling absorbance, 30 min. inhibition, % at 10 µM. 360,000 tested, 1.4% active. AID 602449;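 active means inhibition of 50% or more, scaled per plate between neutral and stimulator controls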;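 further: 0% = DMSO wells given calcium and 100% = 1 mM EGTA wells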
# UBC13 polyUb: inhibitors of human UBC13 polyubiquitin chain formation; P61088; TR-FRET; inhibition, % at 20 µM; 330,000 tested, 0.47% active; in the data active means inhibition above about 45%, passing the limit was not always enough
# MPTP counter: membrane potential counter-screen of mitochondrial pore inhibitors; shares compounds with MPTP inh; isolated mitochondria, Rhodamine 123 fluorescence; inhibition, % at 10 µM; 5,000 tested, 78% active; AID 624504; in the data active means inhibition above about 22%;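 further: 0% = DMSO vehicle and 100% = positive control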
# MPTP swell DR: dose response confirmation of mitochondrial permeability transition pore inhibitors; shares compounds with MPTP inh; isolated mitochondria swelling, absorbance; IC50, µM; 780 tested, 58% active; in the data active means IC50 below about 20 µM
# MPTP cs DR: MPTP inhibitor counter-screen activity, dose response | shares compounds with MPTP inh | isolated mitochondria counterscreen, fluorescence read-out | IC50, µM | 780 tested, 49% active | AID 651564; in the data active means IC50 below about 80 µM
# Numbers without * were called inactive; i = inactive; ? = inconclusive; . = not tested or not shown. Compounds with a hit are over-represented: about 3% of the library has one in this group of screens.
SMILES,MIN6 prolif,iPSC survival up,Granule exo inh,Apaf-1 inh,MPTP inh,UBC13 polyUb,MPTP counter,others
COc1ccc(NC(=O)c2cc(-c3cccnc3)nc3ccc(C)cc23)cc1OC,.,0,0,.,-1,.,.,
CC1(C)CC(=O)C2=C(C1)NC1=C(C(=O)c3ccccc31)C2c1cccnc1 (stereo not drawn),-4,9,-3,5,1,?,.,
COc1ccc(C)c2sc(N(CCN(C)C)C(=O)c3ccc(S(=O)(=O)N(C)c4ccccc4)cc3)nc12,.,2,-1,.,-1,.,.,
CCCc1cc(=O)oc2cc(C)cc(O)c12,-1,8,3,5,78*,41,78*,
CC(=O)Nc1ccc(NC(=O)CSc2ccc(C(F)(F)F)cc2[N+](=O)[O-])cc1,-1,-2,-9,-6,1,-13,.,
N#CCCN(Cc1cccnc1)CN1C(=O)c2ccccc2C1=O,.,-1,-2,.,1,.,.,
CS(=O)(=O)C1=NSC2=NC(=O)/C(=C\c3cccn3-c3ccc(Cl)cc3)C(=N)N21,.,0,2,.,96*,.,61*,
O=C(N/N=C/c1cc(Cl)ccc1O)c1ccc(Br)cc1,.,-1,6,.,92*,.,64*,
Cc1sc2ncnc(NCC(O)c3ccccc3)c2c1C (stereo not drawn),-3,0,51,8,69*,-2,58*,
COCCNC(=S)N(c1ccccc1)C(C)C,1,2,-4,-1,0,5,.,
Cc1ccc(SCCNC(=S)Nc2cc(C)cc(C)c2)cc1,-4,-3,-1,14,2,6,.,
Cn1c2ccccc2c(=O)c2c(=O)n(-c3ccccc3)c(C3CCCCC3)nc21,-2,1,1,15,2,-6,.,
O=C(NCCC1=CCCCC1)Nc1ccc2nsnc2c1,-4,2,-4,15,85*,22,85*,
CN(C)c1ccc(-c2ccnc3c2CC(C)(C(=O)NCC2CC2)O3)cc1 (stereo not drawn),.,-4,-6,.,0,.,.,
CN(CC(=O)Nc1cccc(F)c1)CC(=O)Nc1ccccc1[N+](=O)[O-],-4,1,-1,-3,78*,-15,51*,
Cc1cccc(NC(=O)Nc2nnc([C@H]3C[C@H](O)[C@@H](CO)O3)s2)c1,.,-4,-7,.,0,.,.,
S=C(NCCCc1ccccc1)Nc1ccccc1Cl,-6,0,-1,-3,86*,4,100*,
O=C(/C(=C\c1ccccc1)c1nc2ccccc2[nH]1)c1ccc(Cl)cc1,0,-1,46,22,75*,-16,75*,
Oc1ccc(CCNc2ncnc3ccc(Cl)cc23)cc1,-8,-1,2,11,95*,10,97*,
S=c1[nH]nc(-c2cccc(Cl)c2)n1Cc1ccccc1,2,1,2,-1,1,33,.,
COc1cc(CNCCO)cc(Cl)c1OCc1ccc(Cl)cc1Cl,-6,-3,44,24,97*,44,-12,
CCOC(=O)c1ccc(NC(=S)NCc2ccccc2)cc1,-4,0,4,15,89*,3,87*,
O=C(Nc1ccc(Cl)cc1)Nc1nc(-c2ccccc2O)cs1,-6,0,-1,-11,99*,-10,67*,
Cc1cc(C(=O)Nc2ccc(N3CCCC3)c(Cl)c2)ccc1[N+](=O)[O-],-5,0,-4,22,80*,-15,86*,
O=C(Nc1ccc(F)c(Cl)c1)Nc1csc2ccccc12,-3,0,2,14,76*,-1,68*,
SMILES,MIN6 prolif,iPSC survival up,Granule exo inh,Apaf-1 inh,MPTP inh,UBC13 polyUb,MPTP counter,others
CCOC(=O)CS(=O)(=O)c1nc(-c2ccccc2)cc(C(F)(F)F)n1,-4,-1,30,-2,-4,8,.,
CN(Cc1cccc(F)c1)C(=O)c1cccc(S(=O)(=O)N2CCN(Cc3ccccc3)CC2)c1,-4,0,2,13,1,13,.,
O=c1oc2ccccc2c(NCc2ccc(Cl)cc2)c1[N+](=O)[O-],-2,0,-4,28,54*,1,73*,
CC1Sc2ccc(S(=O)(=O)N3CCC(C(=O)Nc4cccc(Cl)c4)CC3)cc2NC1=O (stereo not drawn),-7,0,8,24,78*,2,85*,
COc1ccc(CCNC(=O)Cc2ccc(OCc3ccccc3)c(OC)c2[N+](=O)[O-])cc1OCc1ccccc1,-3,0,1,17,76*,-11,55*,
O=C(NCc1ccc(F)cc1)Nc1cccc([N+](=O)[O-])c1,0,0,0,2,62*,3,94*,
CN(C)CCN(C(=O)/C=C/c1cccs1)c1nc2c(F)cc(F)cc2s1,0,-3,65*,5,102*,28,-10,
C[C@@H]1CCCCO[C@H](CN(C)C(=O)Cc2ccccc2)[C@@H](C)CN([C@H](C)CO)C(=O)c2cc(NC(=O)Nc3ccccc3)ccc2O1,.,0,0,.,0,.,.,
CC(C)c1ccc(CNc2ccc3c(c2)ncn3C)cc1,-6,0,-9,15,56*,8,58*,
Cc1cc(C)c(CN2CCN(C(=O)Cn3ccc(N)nc3=O)CC2)c(C)c1,1,-1,2,17,0,-4,.,
C=CCC1(CC=C)CCCN1C(=O)C1CCC(=O)N(CCc2ccccc2)C1 (stereo not drawn),-7,0,-5,11,0,-5,.,
Cc1[nH]nc(Nc2ccc(Br)cc2)c1[N+](=O)[O-],0,0,-7,7,57*,2,72*,
CC(=O)N1CCc2cc(S(=O)(=O)NC(CC(C)C)C(=O)N3CCCC3)ccc21 (stereo not drawn),-1,-1,-4,-8,-1,1,.,
CC(=O)/C(N=Nc1cccc(C(F)(F)F)c1)=C(\C)O,-2,6,0,10,0,-6,.,
Cc1ccc(NC(=O)COc2ccc3c(c2)OCO3)c(C)c1,-1,0,-4,-5,1,16,.,
CC(=O)Nc1ccc(S(=O)(=O)NCCc2ccc3c(c2)OCCO3)cc1,.,-2,14,.,-2,.,.,
O=[N+]([O-])c1c(O)c(Cl)cc(Cl)c1Cl (tested in a mixture with another compound),.,0,-4,.,78*,.,86*,
